Screening results deposited in PubChem BioAssay by Sanford-Burnham Center for Chemical Genomics.
CSN inh – inhibitors of CSN-mediated cullin deneddylation, primary screen, biochemical, fluorescence polarization, uHTS | COP9 signalosome complex subunit 5 (Homo sapiens), Q92905 | Purified CSN, SCF-Nedd8-OG deneddylation | inhibition, % at 12.5 µM | actives 0.38% (n = 360,000);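 active means pattern-corrected inhibition above about 35%, with an unprinted fluorescence ratio check between 0.5 and 1.5, limit read from the data, passing the limit was not always enough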;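 further: 0% = enzyme with substrate and 100% = substrate without enzyme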
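assay system = purified human Csn5 enzyme expressed in HEK293T cells | amount = 0.24 nM enzyme | buffer or medium = Tris/NaCl/DTT buffer, pH 7.5 | reagent = 10 nM SCFSkp2-Nedd8OG | compound = one concentration, 12.5 µM, 0.25% DMSO | times = 90 min reaction at room temperature | signal = FP | read-out basis = % inhibition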
STEP inh – STEP phosphatase inhibitors, primary screen, biochemical, fluorescence intensity, uHTS; Tyrosine-protein phosphatase non-receptor type 5 (Homo sapiens), P54829; recombinant STEP, OMFP fluorogenic substrate; inhibition, % at 20 µM; actives 0.25% (n = 360,000);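 active means inhibition at 20 µM, scaled per plate between control wells, above about 37%, limit read from the data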;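 further: 0% = DMSO with enzyme and substrate and 100% = substrate only without enzyme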
Target sequence (P54829 whole entry, looked up): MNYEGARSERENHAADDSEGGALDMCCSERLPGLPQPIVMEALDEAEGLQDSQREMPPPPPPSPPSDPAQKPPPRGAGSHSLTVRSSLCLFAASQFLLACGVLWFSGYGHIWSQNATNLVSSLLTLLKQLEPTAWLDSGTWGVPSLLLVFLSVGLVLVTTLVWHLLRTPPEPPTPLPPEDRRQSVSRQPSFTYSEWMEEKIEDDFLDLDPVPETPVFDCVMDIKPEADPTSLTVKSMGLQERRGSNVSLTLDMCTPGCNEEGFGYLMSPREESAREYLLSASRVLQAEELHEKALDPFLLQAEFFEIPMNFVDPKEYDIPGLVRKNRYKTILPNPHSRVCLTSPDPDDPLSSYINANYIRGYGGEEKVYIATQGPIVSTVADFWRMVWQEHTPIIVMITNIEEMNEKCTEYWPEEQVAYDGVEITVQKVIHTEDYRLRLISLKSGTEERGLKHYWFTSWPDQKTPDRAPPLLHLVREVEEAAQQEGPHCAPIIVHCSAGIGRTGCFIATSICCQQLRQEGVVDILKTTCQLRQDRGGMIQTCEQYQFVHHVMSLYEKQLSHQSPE
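Assay system: isolated STEP enzyme / Timing: 20 min at room temperature, dark / Doses: 20 µM, 1% DMSO / Technique: fluorescence intensity, excitation 480 nm, emission 540 nm / Reagent: fluorogenic phosphatase substrate OMFP at 25 µM final / Measure: percent inhibition scaled to no-enzyme and uninhibited-enzyme controls, plate-pattern corrected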
LMPTP inh – LMPTP phosphatase inhibitors, primary screen, biochemical, fluorescence intensity, uHTS; inhibition, % at 20 µM; recombinant LMPTP-A, OMFP fluorogenic substrate; actives 0.22% (n = 360,000); Low molecular weight phosphotyrosine protein phosphatase (Homo sapiens), P24666;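 active means compounds that cut the enzyme signal by at least half of the control window in the single-dose screen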;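 further: plate controls were DMSO wells with enzyme plus substrate for no effect and substrate without enzyme for full effect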
Target sequence (P24666 whole entry, looked up): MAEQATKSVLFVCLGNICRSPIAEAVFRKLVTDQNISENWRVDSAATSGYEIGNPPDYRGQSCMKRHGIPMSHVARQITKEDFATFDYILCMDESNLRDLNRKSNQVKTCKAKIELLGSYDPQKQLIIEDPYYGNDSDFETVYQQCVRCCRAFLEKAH
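Test system – LMPTP-A phosphatase enzyme · Quantity – 0.625 nM LMPTP-A final · Reagent – OMFP substrate, 400 µM final · Dosing – one test concentration per compound, 20 µM, with 3% DMSO overall · Timing – 50 min enzyme reaction at room temperature, protected from light · Detection – fluorescence intensity · Controls – substrate-only low control, DMSO enzyme-plus-substrate high control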
SUMO1 PPI mod – modulators of SUMO1 protein-protein interactions, primary screen, biochemical, uHTS; Small ubiquitin-related modifier 1 (Homo sapiens), P63165; actives 0.33% (n = 360,000); SUMO1 binding to a labelled peptide, TR-FRET, 1 h; inhibition, % at 20 µM; in the data active means inhibition above about 37%
DNMT1 block – human DNMT1 methyltransferase inhibitors, primary screen, biochemical, molecular beacon, fluorescence, HinP1I cleavage, uHTS; DNA (cytosine-5)-methyltransferase 1 (Homo sapiens), P26358; actives 0.83% (n = 360,000); inhibition (reported as % activation of signal), % at 10 µM; in the data active means inhibition above about 50%
Scp1 inh – Scp-1 phosphatase inhibitors, primary screen, biochemical, colorimetric, uHTS; inhibition, % at 20 µM; Recombinant Scp1, phosphopeptide, malachite green phosphate absorbance; actives 0.88% (n = 340,000);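 active means inhibition above about 50% at 20 µM, limit read from the data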;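 further: plate controls were DMSO wells with enzyme for no effect and wells lacking enzyme for full effect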
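assay system = SCP-1 phosphatase catalytic domain, residues 76-261 | buffer or medium = 50 mM Tris acetate pH 5.5, 0.005% Tween-20, 10 mM MgCl2 | incubation = enzyme reaction 45 min at room temperature, colour 5 min, stabilisation 30 min | signal = Phosphate-binding colour reagent, absorbance read at 630 nm | measure = % inhibition at 20 µM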
* marks the source's active call; other numbers are inactive results; i = inactive; . = not tested or not shown. Hits are enriched below; roughly 2% of the tested compounds scored in any of these assays.

SMILES | CSN inh | STEP inh | LMPTP inh | SUMO1 PPI mod | DNMT1 block | Scp1 inh
N#CC(C(=O)NCCc1ccccc1)c1nc2ccccc2nc1N1CCOCC1 (stereo not drawn) | 39.0* | -5.6 | -2.1 | -8.7 | -3.5 | 8.5
c1coc(CSSCc2ccco2)c1 | 48.5 | 16.5 | 18.8 | 13.9 | 101.2* | 21.5
COc1ccc(-c2csc(/C(C#N)=C\c3ccc(O)c([N+](=O)[O-])c3)n2)cc1OC | 31.8 | 3.0 | 1.2 | 38.5* | -9.1 | 32.4
CCCCNC1=CC(=O)C(NCCCC)=CC1=O | 1.9 | -0.1 | 1.8 | -36.8 | -5.6 | -2.2
O=C(NCc1cc(C(F)(F)F)ccc1Cl)c1cccc2c1C(=O)c1ccc(N3CCCCC3)cc1S2(=O)=O | 55.1* | -5.9 | 0.7 | -23.8 | 31.9 | 8.2
CC(=O)Nc1ccc(NC(=O)C(C)OC(=O)/C(C#N)=C/c2ccc(N(C)C)cc2)cc1 (stereo not drawn) | 14.8 | -10.6 | 3.4 | -26.4 | 12.5 | 8.3
CCN1C(=O)c2cccc3c(N)ccc(c23)C1=O | -76.1 | -107.9 | -10.6 | -105.1 | 123.8* | 17.1
O=C1c2cccc3c([N+](=O)[O-])ccc(c23)C(=O)N1c1ccccn1 | -7.5 | -2.3 | -0.2 | -21.4 | 31.7 | 0.2
CC1=C(C(=O)N(C)C)CC(CC(=O)NC(c2ccccc2)c2ccccc2)C(=O)N1Cc1ccc(C(C)(C)C)cc1 (stereo not drawn) | 3.8 | 8.4 | 2.4 | 2.3 | -1.9 | .
O=C(NCc1ccc(OC(F)(F)F)cc1)c1cccc2c1C(=O)c1ccc(N3CCCC3)cc1S2(=O)=O | 84.7* | -11.0 | 0.3 | -20.1 | 31.9 | 2.6
CCOc1ccc(NC(=O)c2ccc(CNc3c(NC4CCCCC4)c(=O)c3=O)cc2)cc1 | 2.4 | -0.3 | -1.5 | 12.2 | 55.7* | 4.1
CCc1ccccc1Nc1nn2c(=O)c3ccc(C(=O)NCc4ccccn4)cc3nc2s1 | 20.3 | 0.4 | 1.4 | 39.1* | -4.7 | -13.9
O=C(O)CCN1C(=O)/C(=C\c2ccc(-c3nc4ccccc4s3)o2)SC1=S | i | 79.0* | 41.4 | 86.6* | 109.0* | 63.0*
COC(=O)c1ccc(-c2ccco2)n1Cc1ccccc1Cl | 48.8* | -1.1 | 1.2 | -3.0 | -2.0 | -13.1
COc1ccc(/C=N/NC(=O)c2ccccc2OC)cc1COc1ccccc1[N+](=O)[O-] | 101.5* | 6.7 | 8.3 | 24.6 | 18.8 | 3.5
Cc1ccc(/C=C/c2nc3sc(C(=O)O)c(C)c3c(=O)[nH]2)cc1[N+](=O)[O-] | 4.7 | 99.0* | 64.4* | 15.7 | 24.1 | 89.4*
CCOC(=O)c1sc(N)c(C#N)c1COC(=O)CNC(=O)c1cc(OC)c(OC)c(OC)c1 | 71.1* | -10.1 | 0.1 | 8.4 | -20.9 | -4.9
CSc1nc(C)c2c(n1)N(c1ccc(F)cc1)CC2 | -1.9 | -5.8 | 2.3 | 39.1 | -5.4 | -3.0
O=C1NC[C@@H](Cc2ccc(O)cc2)N(CCc2cc(C(F)(F)F)cc(C(F)(F)F)c2)C1=O | 98.2* | . | 4.4 | 66.7* | . | .
CCOc1ccc(C(=O)COC(=O)Cc2n[nH]c(=O)c3ccccc23)cc1 | -2.9 | 1.0 | 0.0 | 48.4* | -2.5 | -8.9
Cc1ccc(-c2nc3ccccc3nc2-c2ccccc2)cc1 | 4.0 | 0.6 | 2.8 | -15.3 | -1.2 | 0.3
Cc1cccc(NC(=O)N2C3CCCC2CC(NC(=O)C(C)(C)C)C3)c1 (stereo not drawn) | 2.3 | -1.6 | -1.5 | 2.2 | 2.5 | -7.3
CC(NC(C(=O)c1ccccc1)c1ccccc1)c1ccccc1 (stereo not drawn) | -2.7 | 0.0 | 2.2 | -5.8 | -3.4 | 3.3
Cc1ccc(-c2nc3cccnc3o2)cc1NC(=O)COc1ccc(C(C)(C)C)cc1 | 8.8 | 5.7 | 5.8 | 1.0 | -7.0 | 7.6
CN(C)S(=O)(=O)c1cccc(NC(=O)COC(=O)c2cccn2C)c1 | -1.5 | -0.6 | -0.9 | -0.7 | 18.4 | -6.8
SMILES | CSN inh | STEP inh | LMPTP inh | SUMO1 PPI mod | DNMT1 block | Scp1 inh
COc1cccc(/C=C2\SC(=S)N(NC(=O)c3ccncc3)C2=O)c1 | 6.0 | -1.0 | 0.3 | 9.5 | -1.3 | 2.0
CCc1ccc(NC(=S)Nc2cccc3cnccc23)cc1 | 38.2* | 1.7 | 0.4 | -1.7 | -20.0 | -2.6
O=c1ccn([C@@H]2O[C@H](CNCc3c(OCc4ccccc4F)ccc4ccccc34)[C@@H](O)[C@H]2O)c(=O)[nH]1 | -1.3 | 1.2 | -0.8 | -15.0 | -3.1 | .
CC1=NN(c2ccccc2)C(=O)/C1=C\C=C\c1ccccc1 | 6.5 | 2.1 | 3.5 | 14.9 | 7.9 | -20.5
O=C1C2C3C=CC(C3)C2C(=O)N1CCN1CCN(Cc2ccc([N+](=O)[O-])cc2)CC1 (stereo not drawn) | 2.4 | 0.6 | -1.9 | -11.9 | 0.8 | -2.8
COc1ccc(/C=N\NC(=O)c2cc3c(ccc4ccccc43)o2)cc1O | 21.8 | 6.6 | 3.4 | 67.9* | -5.6 | 20.0
COC(=O)c1c(C)[nH]c(O)c1C=Nc1ccc(Oc2ccccc2)cc1 | 89.6* | 2.4 | 0.4 | -7.6 | -4.1 | -3.2
CSc1nc(C)c2c(n1)N(c1ccc(C(C)C)cc1)CC2 | -0.3 | 3.9 | 2.8 | 56.3* | -3.9 | 3.2
COc1ccc(-c2nnc(Nc3ccc(S(=O)(=O)Nc4nccs4)cc3)c3ccccc23)cc1 | 12.0 | 0.2 | -0.4 | 43.8* | -4.8 | 1.2
COc1ccccc1Nc1nn2c(=O)c3ccc(C(=O)N4CCCCC4)cc3nc2s1 | 2.6 | 1.1 | 1.5 | 4.5 | -2.4 | -5.5
C=CCN(CC=C)S(=O)(=O)c1ncn[nH]1 | 1.0 | 1.5 | -2.9 | 43.6* | 41.4 | 0.5
COc1cc(C(=O)OC(C)C(=O)NC2CCCCC2C)c([N+](=O)[O-])cc1OC (stereo not drawn) | -0.1 | -2.5 | 0.2 | -13.6 | 1.8 | 7.9
COc1ccc(NC(=O)CSc2nc3n[nH]c(C)c3c(=N)n2-c2ccc(Cl)c(C)c2)cc1OC | 36.2* | 2.6 | -3.0 | -7.7 | -0.6 | -5.5
CCn1c2ccccc2c2cc(/C(C)=N/O)ccc21 | 3.9 | 3.7 | 1.4 | -0.5 | -10.3 | 3.6
CC(=O)NC(CC(=O)O)c1ccccc1 (stereo not drawn) | -3.9 | 1.3 | -0.8 | 4.0 | 1.6 | -2.7
Cc1ccccc1CS(=O)(=O)c1cn(CC(=O)N2CCOCC2)c2ccccc12 | 4.7 | 1.4 | 0.7 | -0.4 | -0.5 | -10.7
O=C(N/N=C/c1ccc(-c2ccc(Cl)c(C(=O)O)c2)o1)c1cc2c(ccc3ccccc32)o1 | 26.4 | 27.7 | 7.8 | 20.9 | 32.4 | 88.8*
CCOC(=O)C1Nc2ccc(C(=O)O)cc2C2C=CCC12 (stereo not drawn) | 6.3 | 42.2* | 1.6 | 48.1* | 59.8* | 35.5
